# Data published in ChEMBL document CHEMBL1649241, “Antimalarial activity of simalikalactone E, a new quassinoid from Quassia amara L. (Simaroubaceae)” (Antimicrob Agents Chemother, 2009).
# How the values were obtained:
# Vero = experiment: Cytotoxicity against african green monkey Vero cells assessed as incorporation of [3H]hypoxanthine after 48 hrs; type: cell-based; conditions: chlorocebus sabaeus
# In short: (§1)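 Vero, MCF7 and THP1 cells were grown under the P. falciparum culture conditions, except that 10% fetal calf serum replaced 5% human serum. Cells were incubated 48 h with serial drug dilutions. Growth was measured by [3H]hypoxanthine incorporation relative to untreated controls. IC50 is the mean ± SEM of ≥3 independent experiments.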
# THP-1 = experiment: Cytotoxicity against human THP1 cells assessed as incorporation of [3H]hypoxanthine after 48 hrs; type: cell-based; conditions: thp-1, 48 h; in short: as §1
# MCF7 = experiment: Cytotoxicity against human MCF7 cells assessed as incorporation of [3H]hypoxanthine after 48 hrs; type: cell-based; conditions: mcf7, 48 h; in short: as §1
# [1] = system: Plasmodium vinckei petteri; experiment: Antiplasmodial activity against Plasmodium vinckei petteri infected in CD mouse assessed as suppression of parasitemia at 1 mg/kg/day, ip measured on day 5 post-infection by Giemsa staining; type: functional; conditions: 120 h, route intraperitoneal
# In short: (§2)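 Four-day suppressive test in female CD mice (20 ± 2 g) infected with 10^6 P. vinckei petteri-infected erythrocytes on day 0. Groups of five were dosed i.p. (DMSO vehicle) or p.o. (carboxymethylcellulose vehicle) on days 0–3 at 0.5–20 mg/kg/day. Parasitemia was read from Giemsa-stained tail-blood smears (≥5,000 erythrocytes). % inhibition = (control − treated parasitemia)/control × 100.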
# [2] = system: Plasmodium vinckei petteri; experiment: Antiplasmodial activity against Plasmodium vinckei petteri infected in CD mouse assessed as suppression of parasitemia at 5 mg/kg/day, ip measured on day 5 post-infection by Giemsa staining; type: functional; conditions: 120 h, route intraperitoneal; in short: as §2
# [3] = system: Plasmodium vinckei petteri; experiment: Antiplasmodial activity against Plasmodium vinckei petteri infected in CD mouse assessed as suppression of parasitemia at 10 mg/kg/day, ip measured on day 5 post-infection by Giemsa staining; type: functional; conditions: 120 h, route intraperitoneal
# In short: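 Four-day suppressive test in female CD mice (20 ± 2 g) infected on day 0 with P. vinckei petteri-infected red blood cells in RPMI. Groups of five treated i.p. once daily, days 0–3; DMSO-only mice were the i.p. control. Parasitemia was counted on Giemsa-stained tail-blood smears (at least 5,000 erythrocytes). Inhibition % = (control − treated parasitemia)/control × 100.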
# [4] = system: Plasmodium vinckei petteri; experiment: Antiplasmodial activity against Plasmodium vinckei petteri infected in po dosed CD mouse assessed as mean survival time at 5 mg/kg/day, ip for 4 days measured upto day 21 post-infection; type: functional
# In short: (§3)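 Female CD mice were infected with 10^6 P. vinckei petteri-infected erythrocytes and dosed i.p. or p.o. on days 0–3, five per group. Survival was followed to day 21. Mean survival time is the area under the Kaplan–Meier survivor function. Where mice survived, an extended mean was obtained by exponential extension of the survivor function to zero. Comparisons used the log rank test.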
# [5] = system: Plasmodium vinckei petteri; experiment: Antiplasmodial activity against Plasmodium vinckei petteri infected in po dosed CD mouse assessed as mean survival time at 10 mg/kg/day, ip for 4 days measured upto day 21 post-infection; type: functional; in short: as §3
# [6] = system: Plasmodium vinckei petteri; experiment: Antiplasmodial activity against Plasmodium vinckei petteri infected in po dosed CD mouse assessed as extended mean survival time at 10 mg/kg/day, ip for 4 days; type: functional; in short: as §3
# Plasmodium falciparum [7] = experiment: Antiplasmodial activity against Plasmodium falciparum F32 assessed as suppression of parasitemia after 4 hrs by Giemsa staining; type: functional, organism-based; conditions: F32, 4 h
# In short: (§4)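 Asexual blood-stage P. falciparum growth inhibition, run by a modified Desjardins method. Parasites were grown by a modified Trager–Jensen culture and synchronized by magnetic enrichment plus 5% D-sorbitol lysis. F32 is chloroquine-sensitive; FcB1 and W2 are chloroquine-resistant. IC50 is the mean ± SEM of at least three independent experiments.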
# Plasmodium falciparum [8] = experiment: Antiplasmodial activity against Plasmodium falciparum FcB1/Columbia assessed as suppression of parasitemia after 4 hrs by Giemsa staining; type: functional, organism-based; in short: as §4
# Plasmodium falciparum [9] = experiment: Antiplasmodial activity against Plasmodium falciparum W2 assessed as suppression of parasitemia after 4 hrs by Giemsa staining; type: functional, organism-based; conditions: W2, 4 h; in short: as §4
# Plasmodium falciparum [10] = experiment: Antiplasmodial activity against Plasmodium falciparum W2 gametocytes assessed as suppression of parasitemia […] by Giemsa staining; type: functional, organism-based
# In short: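 W2 gametocytogenesis was induced on day 0 by a modified Ifediba–Vanderberg method, with N-acetylglucosamine added on day 10. Increasing compound dilutions were added on day 13. On day 15, Giemsa-stained thin smears were counted (≥10,000 erythrocytes each) to estimate gametocytemia against untreated and reference-drug controls. IC50 is the mean ± SEM of ≥3 independent experiments.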
# Plasmodium berghei = experiment: Antiplasmodial activity against Plasmodium berghei infected in ip dosed mouse; type: functional
# Plasmodium yoelii yoelii = experiment: Antiplasmodial activity against Plasmodium yoelii yoelii infected in po dosed rodents; type: functional
# [11] = system: Plasmodium vinckei petteri; experiment: Antiplasmodial activity against Plasmodium vinckei petteri infected in CD mouse assessed as suppression of parasitemia at 1 mg/kg/day, po measured on day 5 post-infection by Giemsa staining; type: functional; conditions: 120 h; in short: as §2
# [12] = system: Plasmodium vinckei petteri; experiment: Antiplasmodial activity against Plasmodium vinckei petteri infected in CD mouse assessed as suppression of parasitemia at 20 mg/kg/day, po measured on day 5 post-infection by Giemsa staining; type: functional; conditions: 120 h; in short: as §2
# [13] = system: Plasmodium vinckei petteri; experiment: Antiplasmodial activity against Plasmodium vinckei petteri infected in CD mouse assessed as suppression of parasitemia at 10 mg/kg/day, po measured on day 5 post-infection by Giemsa staining; type: functional; conditions: 120 h; in short: as §2
# [14] = system: Plasmodium vinckei petteri; experiment: Antiplasmodial activity against Plasmodium vinckei petteri infected in ip dosed CD mouse assessed as suppression of parasitemia measured on day 5 post-infection by Giemsa staining; type: functional; conditions: 120 h; in short: as §2
# [15] = system: Plasmodium vinckei petteri; experiment: Antiplasmodial activity against Plasmodium vinckei petteri infected in po dosed CD mouse assessed as suppression of parasitemia measured on day 5 post-infection by Giemsa staining; type: functional; conditions: 120 h; in short: as §2
# [16] = system: Plasmodium vinckei petteri; experiment: Antiplasmodial activity against Plasmodium vinckei petteri infected in po dosed CD mouse assessed as mean survival time at 1 mg/kg/day, ip for 4 days measured upto day 21 post-infection; type: functional; in short: as §3
# [17] = system: Plasmodium vinckei petteri; experiment: Antiplasmodial activity against Plasmodium vinckei petteri infected in po dosed CD mouse assessed as mean survival time at 1 mg/kg/day, po for 4 days measured upto day 21 post-infection; type: functional; in short: as §3
# [18] = system: Plasmodium vinckei petteri; experiment: Antiplasmodial activity against Plasmodium vinckei petteri infected in po dosed CD mouse assessed as mean survival time at 10 mg/kg/day, po for 4 days measured upto day 21 post-infection; type: functional; in short: as §3
# [19] = system: Plasmodium vinckei petteri; experiment: Antiplasmodial activity against Plasmodium vinckei petteri infected in po dosed CD mouse assessed as extended mean survival time at 1 mg/kg/day, ip for 4 days; type: functional; in short: as §3
# [20] = system: Plasmodium vinckei petteri; experiment: Antiplasmodial activity against Plasmodium vinckei petteri infected in po dosed CD mouse assessed as extended mean survival time at 5 mg/kg/day, ip for 4 days; type: functional; in short: as §3
# [21] = system: Plasmodium vinckei petteri; experiment: Antiplasmodial activity against Plasmodium vinckei petteri infected in po dosed CD mouse assessed as extended mean survival time at 0.5 mg/kg/day, ip for 4 days; type: functional; in short: as §3
# [22] = system: Plasmodium vinckei petteri; experiment: Antiplasmodial activity against Plasmodium vinckei petteri infected in po dosed CD mouse assessed as extended mean survival time at 1 mg/kg/day, po for 4 days measured upto day 21 post-infection; type: functional; in short: as §3
# [23] = system: Plasmodium vinckei petteri; experiment: Antiplasmodial activity against Plasmodium vinckei petteri infected in po dosed CD mouse assessed as extended mean survival time at 10 mg/kg/day, po for 4 days; type: functional; in short: as §3
# [24] = system: Plasmodium vinckei petteri; experiment: Antiplasmodial activity against Plasmodium vinckei petteri infected in po dosed CD mouse assessed as extended mean survival time at 20 mg/kg/day, po for 4 days; type: functional; in short: as §3
# [25] = system: Plasmodium vinckei petteri; experiment: Antiplasmodial activity against Plasmodium vinckei petteri infected in po dosed CD mouse assessed as mean survival time at 0.5 mg/kg/day, ip for 4 days measured upto day 21 post-infection; type: functional; in short: as §3
# [26] = system: Plasmodium vinckei petteri; experiment: Antiplasmodial activity against Plasmodium vinckei petteri infected in CD mouse assessed as suppression of parasitemia at 0.5 mg/kg/day, ip measured on day 5 post-infection by Giemsa staining; type: functional; conditions: 120 h, route intraperitoneal; in short: as §2
smiles,measurement,setting,value
CCN(CC)CCCC(C)Nc1ccnc2cc(Cl)ccc12 (stereo not drawn) [CHLOROQUINE],Activity,Vero,> 0.5 µM
same,Activity,THP-1,> 500 nM
same,Activity,MCF7,> 500 nM
same,inhibition in vivo at 1 mg/kg/day,[1],≤ 0%
same,inhibition in vivo at 5 mg/kg/day,[2],100%
same,inhibition in vivo at 10 mg/kg/day,[3],100%
same,MST,[4],12.8 days
same,MST,[5],19.2 days
same,MST,[6],43.87 days
COc1cc(NC(C)CCCN)c2ncccc2c1 (stereo not drawn) [PRIMAQUINE],IC50,Plasmodium falciparum [7],6.17 µM
same,IC50,Plasmodium falciparum [8],8.9 µM
same,IC50,Plasmodium falciparum [9],7.14 µM
same,IC50,Plasmodium falciparum [10],8.9 µM
same,Activity,Vero,340 µM
CC[C@@H](C)C(=O)O[C@H]1C(=O)O[C@@H]2C[C@H]3C(C)=CC(=O)[C@@H](O)[C@]3(C)[C@H]3[C@@H](O)[C@H](O)[C@]4(C)OC[C@]32[C@@H]14 [SIMALIKALACTONE D],Activity,Vero,0.058 µM
same,Activity,THP-1,< 2 nM
same,Activity,MCF7,< 20 nM
same,ED50,Plasmodium berghei,0.2 mg/kg/day
same,ED50,Plasmodium yoelii yoelii,3.7 mg/kg/day
CC[C@H](C)C(=O)O[C@@H]1[C@H]2C(C)=CC(=O)[C@@H](O)[C@]2(C)[C@H]2[C@@H](O)[C@H](O)[C@@]3(C)OC[C@@]24[C@@H]1OC(=O)[C@H](OC(=O)[C@@H](C)CC)[C@@H]34 [SIMALIKALACTONE E],IC50,Plasmodium falciparum [10],1.12 µM
same,Activity,Vero,6.574 µM
same,Activity,THP-1,33 nM
same,Activity,MCF7,47 nM
same,inhibition in vivo at 1 mg/kg/day,[1],98%
same,inhibition in vivo at 5 mg/kg/day,[2],100%
same,inhibition in vivo at 1 mg/kg/day,[11],55%
same,inhibition in vivo at 20 mg/kg/day,[12],100%
same,inhibition in vivo at 10 mg/kg/day,[13],95%
same,ED50,[14],0.5 mg/kg/day
same,ED50,[15],1 mg/kg/day
same,MST,[16],18.6 days
same,ED50,[16]; Plasmodium vinckei,3 mg/kg/day
same,MST,[4],11.4 days
same,MST,[17],11 days
same,MST,[18],12.4 days
same,MST,[19],93.89 days
same,MST,[20],20.57 days
same,MST,[21],41.07 days
same,MST,[22],13.61 days
same,MST,[23],15.01 days
same,MST,[24],16.41 days
same,MST,[25],16.4 days
same,inhibition in vivo at 0.5 mg/kg/day,[26],59%
